In one experiment the test system is A549. The experiment can be described thus: Cytotoxicity against human A549 cells after 48 hrs by sulforhodamine B assay. In kind it is functional. Conditions: A549, 48 h, read-out: GI50. A digest of the protocol:
(§1)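 Cells were grown in RPMI 1640 with 10% FBS and 2 mM L-glutamine, plated at densities set by doubling time, and pre-incubated 24 h at 37 °C, 5% CO2. Drugs were tested at 0.1, 1, 10 and 100 µM in triplicate wells for 48 h continuous exposure. Cells were fixed with 10% TCA (final) and stained with 0.4% SRB. A540 was read against a 690 nm reference, and percent growth was calculated relative to control. Experiments were repeated three times.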

Another experiment deals with PC-3. Briefly: Cytotoxicity against human PC3 cells after 48 hrs by sulforhodamine B assay. In kind it is functional. The following applies: PC-3, 48 h, read-out: GI50. A digest of the protocol: as §1
On the technique in general: The SRB assay estimates cell density from bound dye.

A further experiment relates to OVCAR-8. Briefly: Cytotoxicity against human OVCAR8 cells after 48 hrs by sulforhodamine B assay. In kind it is functional. Conditions: OVCAR-8, 48 h, read-out: GI50. A digest of the protocol: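 Run by the NCI 60-cell-line screen. A one-dose pre-test was done first, followed by the main test over a 5-log dose range (10^-4 to 10^-8 M). Results are reported as log molar GI50 (50% net growth inhibition), TGI (total growth inhibition) and LC50 (50% net cell death), with mean-graph midpoints across all lines.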

For the next experiment, the system named is A2780. The experiment can be described thus: Cytotoxicity against human A2780 cells after 48 hrs by sulforhodamine B assay. In kind it is functional. Conditions: A2780, 48 h. A digest of the protocol:
as §1

Another experiment concerns KB. Briefly: Cytotoxicity against human KB cells after 48 hrs by sulforhodamine B assay. In kind it is functional. A digest of the protocol: as §1
Experiment [1] concerns MCF7. Briefly: Induction of apoptosis in human MCF7 cells assessed as nuclear fragmentation at 2.5 uM after 48 hrs by DAPI staining. In kind it is functional, cell-based. Summed up: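 MCF-7 cells grown on glass coverslips and incubated 48 h with or without compound. Fixed in 3% paraformaldehyde/0.02% glutaraldehyde in PBS, stained with DAPI, and nuclear morphology examined by fluorescence microscopy.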

The target of a further experiment is Tubulin (Homo sapiens) (UniProt P68371+Q9H4B7+P0DPH7+P68366+Q13509+Q71U36+P04350+Q3ZCM7+P07437+P68363+Q9BQE3+Q6PEY2+Q13885+Q9BVA1+Q9BUF5). Conditions: MCF7, 2.5 uM.
Experiment [2] relates to MCF7. The experiment can be described thus: Cell cycle arrest in human MCF7 cells assessed as accumulation at G0 phase at 5 uM after 24 hrs using propidium iodide staining by flow cytometry relative to control. In kind it is functional. Summed up:
(§2)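 MCF-7 cells were seeded at 5×10^5 per 60 mm dish and grown 24 h. They were then exposed to 5 uM compound for a further 24 h, with untreated control cells alongside. Cells were trypsinised, fixed in ice-cold 70% ethanol (4 °C, 30 min), treated with 1 mg/ml RNase A (37 °C, 30 min) and stained with propidium iodide/citrate/Triton solution. DNA content was read by flow cytometry on 20,000 events.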

Experiment [3] deals with MCF7. The experiment can be described thus: Cell cycle arrest in human MCF7 cells assessed as accumulation at G1 phase at 5 uM after 24 hrs using propidium iodide staining by flow cytometry relative to control. In kind it is functional. A digest of the protocol: as §2
For experiment [4], the system named is MCF7. The experiment can be described thus: Cell cycle arrest in human MCF7 cells assessed as accumulation at S phase at 5 uM after 24 hrs using propidium iodide staining by flow cytometry relative to control. In kind it is functional. A digest of the protocol:
as §2
In general terms: A flow cytometer gives signals particle by particle.

Experiment [5] relates to MCF7. The experiment can be described thus: Cell cycle arrest in human MCF7 cells assessed as accumulation at G2/M phase at 5 uM after 24 hrs using propidium iodide staining by flow cytometry relative to control. In kind it is functional. A digest of the protocol:
as §2

The test system of experiment [6] is MCF7. The experiment can be described thus: Reduction of cyclin A expression in human MCF7 cells at 5 uM after 24 hrs by Western blotting. In kind it is functional, cell-based. A digest of the protocol: (§3)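 MCF-7 cells, kept in DMEM with 10% fetal calf serum at 37 °C under 5% CO2, treated 24 h. Lysis in ice-cold RIPA with protease inhibitors; Bradford quantitation; 30 µg protein per lane on 12% SDS-PAGE, then PVDF. Primary antibodies (1:500) at 4 °C overnight; HRP secondary (1:2000); chemiluminescence detection; β-actin loading control.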

Experiment [7] has as its system MCF7. The experiment can be described thus: Induction of apoptosis in human MCF7 cells assessed as increase of cleaved PARP level at 5 uM after 24 hrs by Western blotting. In kind it is functional, cell-based. Summed up:
as §3
On the technique in general: A western blot detects proteins with antibodies after separation by electrophoresis.

Structures can show the parent of a compound that is named as a salt. Calls of active or inactive are those of the source. The calls are words filed in the database; no cut-off is given here.

The GI50 is the concentration that inhibits growth by half. Take `COc1cc(C2NC(=O)c3ccccc3N2)ccc1OCCCCOc1cc(C2CC(c3cc(OC)c(OC)c(OC)c3)=NO2)ccc1OC` (stereo unspecified): the GI50 with A549 is 150 nM; in the experiment on PC-3, 2800 nM; in the experiment on OVCAR-8, 180 nM; in the experiment with A2780, 22000 nM; in the experiment with KB it was 30000 nM.
Regarding `COc1cc(C2NC(=O)c3ccccc3N2)ccc1OCCCCOc1c(OC)cc(C2=NOC(c3cc(OC)c(OC)c(OC)c3)C2)cc1OC` (stereo unspecified), the GI50 is 14000 nM in the experiment with A549; 460 nM in the experiment on PC-3; 300 nM in the experiment with OVCAR-8; greater than 100000 nM with A2780; 21000 nM in the experiment on KB.
Turning to `COc1ccc(-c2cc(-c3cc(OC)c(OC)c(OC)c3)on2)cc1OCCCCOc1cc(C2NC(=O)c3ccccc3N2)ccc1OC` (stereo unspecified), the GI50 in the experiment on A549 was greater than 100000 nM; in the experiment on PC-3, 2100 nM; in the experiment with OVCAR-8, 150 nM; with A2780, greater than 100000 nM; in the experiment with KB, greater than 100000 nM.
As for `COC(=O)Nc1nc2cc(C(=O)c3cccs3)ccc2[nH]1`, the outcome with MCF7 [1] was Active. Further, the inhibition entry on Tubulin (Homo sapiens) is “Active”.
`COc1cccc2c1C(=O)c1c(O)c3c(c(O)c1C2=O)C[C@@](O)(C(=O)CO)C[C@@H]3O[C@H]1C[C@H](N)[C@H](O)[C@H](C)O1` [DOXORUBICIN HYDROCHLORIDE]: the GI50 with A549 was 130 nM; in the experiment on PC-3, 160 nM; with OVCAR-8, 150 nM; in the experiment on A2780, 180 nM; in the experiment on KB, 190 nM.
Take `COc1cc(C2NC(=O)c3ccccc3N2)ccc1OCCCCCOc1cc(C2CC(c3cc(OC)c(OC)c(OC)c3)=NO2)ccc1OC` (stereo unspecified): the GI50 with A549 was 160 nM; with PC-3 it was 2400 nM; in the experiment on OVCAR-8, 140 nM; in the experiment with A2780, greater than 100000 nM; in the experiment on KB, 27000 nM.
Take `COc1ccc(/C=C\c2cc(OC)c(OC)c(OC)c2)cc1O` [COMBRETASTATIN A4]: the Activity in the experiment on MCF7 [2] was determined as 2.53%; in the experiment with MCF7 [3], 16.05%; in the experiment on MCF7 [4] it was 15.92%; with MCF7 [5], 65.5%. Also, the result in the experiment on MCF7 [6] and with MCF7 [7] was Active.
`COc1cc(C2NC(=O)c3ccccc3N2)ccc1OCCCOc1cc(C2CC(c3cc(OC)c(OC)c(OC)c3)=NO2)ccc1OC` (stereo unspecified): the GI50 in the experiment on A549 came out at 170 nM; in the experiment on PC-3, 2500 nM; in the experiment with OVCAR-8, 170 nM; in the experiment with A2780, 26000 nM; in the experiment on KB, 28000 nM.
Consider `COc1ccc(C2NC(=O)c3ccccc3N2)cc1OCCCCOc1c(OC)cc(-c2cc(-c3cc(OC)c(OC)c(OC)c3)no2)cc1OC` (stereo unspecified), for which the GI50 with A549 amounted to 180 nM; in the experiment on PC-3, 2000 nM; in the experiment on OVCAR-8, 25000 nM; with A2780, 2000 nM; in the experiment with KB it was 26000 nM.
For `COc1cc(C2NC(=O)c3ccccc3N2)ccc1OCCCCCBr` (stereo unspecified), the Activity is reported as 1.61% in the experiment with MCF7 [2], 69% in the experiment with MCF7 [3], 12.75% in the experiment on MCF7 [4] and 16.64% with MCF7 [5].
For `COc1cc(C2=NOC(c3cc(OC)c(OC)c(OC)c3)C2)cc(OC)c1O` (stereo unspecified), the Activity in the experiment on MCF7 [2] stood at 0.5%; with MCF7 [3] it was 44.54%; in the experiment with MCF7 [4] it was 20.6%; with MCF7 [5], 34.36%.
Consider `COc1cc(C2NC(=O)c3ccccc3N2)ccc1OCCCOc1c(OC)cc(C2=NOC(c3cc(OC)c(OC)c(OC)c3)C2)cc1OC` (stereo unspecified), for which the GI50 in the experiment on A549 is 20000 nM; in the experiment with PC-3, 520 nM; in the experiment with OVCAR-8 it was 280 nM; with A2780 it was greater than 100000 nM; in the experiment on KB it was 22000 nM.

For the origin of these results see ChEMBL document CHEMBL1667760, “Synthesis and biological evaluation of 3,5-diaryl isoxazoline/isoxazole linked 2,3-dihydroquinazolinone hybrids as anticancer agents” (2011).
